Data on 21 compounds can be found in ChEMBL document CHEMBL1138666, “Direct influence of C-terminally substituted amino acids in the Dmt-Tic pharmacophore on delta-opioid receptor selectivity and antagonism” (J Med Chem, 2004).

Each structure is given as a SMILES string. pIC50, pKi: −log10 of the molar value. Square brackets hold non-standard residues; d marks the D form. Peptide text beside a SMILES is read from it. ξ: configuration not given here. Dmt = Cc1cc(O)cc(C)c1C[C@H](N)C(=O)O; Tic = O=C(O)[C@@H]1Cc2ccccc2CN1; ξTic = O=C(O)C1Cc2ccccc2CN1 Some results are limits rather than exact numbers.

Experiment [1] is described as follows: Binding affinity for rat Opioid receptor delta 1. In a few lines: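 Rat brain synaptosomes (P2), preincubated to remove endogenous opioids and stored at -80 °C in buffered 20% glycerol. […] Filters were PEI-soaked GF/C, washed thrice in ice-cold buffered BSA. Five to eight doses, duplicates, independent preparations; Ki by Cheng-Prusoff, mean ± SE.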
For a further experiment, the species on record is Rattus norvegicus. In words: Ratio of binding affinities for rat Opioid receptors mu 1 and delta 1.
The target of experiment [2] is T1, Mu-type opioid receptor (Cavia porcellus, UniProt P97266). In words: Inhibition of Opioid receptor mu 1 in guinea pig ileum assay. The format is functional, tissue-based. In a few lines: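 Male guinea pig ileum myenteric plexus-longitudinal muscle, field-stimulated with supramaximal-voltage bipolar rectangular pulses. Inhibition of the electrically evoked twitch was measured, with dermorphin as reference agonist. IC50 was taken from concentration-response curves, mean ± SE of at least five to six fresh tissues.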
T1 sequence (P97266 whole entry): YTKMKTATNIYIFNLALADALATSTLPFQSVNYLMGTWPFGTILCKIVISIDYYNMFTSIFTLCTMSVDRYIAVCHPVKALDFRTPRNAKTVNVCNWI

Experiment [3] deals with T2, Delta-type opioid receptor (Mus musculus, UniProt P32300). As to the kind of experiment: Antagonist activity against deltorphin in mouse vas deferens assay. The format is functional, tissue-based. The following applies: read-out: pA2 (converted). In a few lines: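 Mouse vas deferens, field-stimulated with supramaximal-voltage bipolar rectangular pulses. Antagonism was scored as a rightward shift of the deltorphin C log(concentration)-response curve and reported as pA2, the negative log molar antagonist concentration that doubles the agonist concentration needed for the original submaximal response.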
T2 sequence (P32300 whole entry): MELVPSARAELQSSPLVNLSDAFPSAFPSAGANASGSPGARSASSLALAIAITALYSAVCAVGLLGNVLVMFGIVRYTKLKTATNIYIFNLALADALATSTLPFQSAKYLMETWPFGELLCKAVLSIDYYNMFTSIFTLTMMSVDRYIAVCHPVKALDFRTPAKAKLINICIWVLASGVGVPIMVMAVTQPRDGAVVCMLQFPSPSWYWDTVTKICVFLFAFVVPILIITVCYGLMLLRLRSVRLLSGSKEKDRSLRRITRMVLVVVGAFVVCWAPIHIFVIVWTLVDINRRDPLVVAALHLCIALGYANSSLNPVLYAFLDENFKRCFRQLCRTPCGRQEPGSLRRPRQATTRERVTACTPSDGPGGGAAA

A short description of experiment [4]: Binding affinity for rat Opioid receptor mu 1.
The target in experiment [5] is T2, Delta-type opioid receptor. As to the kind of experiment: Inhibition of Delta opioid receptor in mouse vas deferens assay. The format is functional. In a few lines:
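Mouse vas deferens, field-stimulated with supramaximal-voltage bipolar rectangular pulses. Inhibition of the electrically evoked twitch was measured, with deltorphin C as reference agonist. IC50 was taken from concentration-response curves, mean ± SE of at least five to six fresh tissues.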

For experiment [6], the target named is T1, Mu-type opioid receptor. In words: Antagonist activity against dermorphin in guinea pig ileum assay. The format is functional, tissue-based. The following applies: read-out: pA2 (converted). In a few lines: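 Male guinea pig ileum myenteric plexus-longitudinal muscle, field-stimulated with supramaximal-voltage bipolar rectangular pulses. Antagonism was scored as a rightward shift of the dermorphin log(concentration)-response curve and reported as pA2, the negative log molar antagonist concentration that doubles the agonist concentration needed for the original submaximal response.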

A word on the pKi: it is the negative decadic logarithm of the Ki, by convention in mol/L. Usually pIC50 stands for −log10 of the IC50, conventionally taken in molar units. Higher therefore signals a small IC50. In the case of `CC(=O)NCCCC[C@@H](NC(=O)[C@@H]1Cc2ccccc2CN1C(=O)[C@@H](N)Cc1c(C)cc(O)cc1C)C(=O)O`, the results for the negative-log Ki (pKi) in experiment [1] and in experiment [4] were 10.10 and 7.06, respectively. Besides, the Ratio in the experiment listed under Rattus norvegicus came to 1.05. This compound had a pIC50 against Mu-type opioid receptor [2] of 5.82. For the same compound, in experiment [3], the Kb is 0.513 nM.
For `Cc1cc(O)cc(C)c1C[C@H](N)C(=O)N1Cc2ccccc2C[C@H]1C(=O)N[C@H](CC(N)=O)C(=O)O` the same measures were 9.13, 5.40, 5.4, < 5.00 and 5.89 nM.
Take `Cc1cc(O)cc(C)c1C[C@H](N)C(=O)N1Cc2ccccc2C[C@H]1C(=O)N[C@H](C)C(=O)O`: the Ratio in the experiment filed under Rattus norvegicus was found to be 20.4.
`Cc1cc(O)cc(C)c1C[C@H](N)C(=O)N1Cc2ccccc2C[C@H]1C(=O)N[C@@H](CC(=O)O)C(N)=O`: the pKi is 9.54 in experiment [1] and 5.59 in experiment [4]. The Ratio in the experiment filed under Rattus norvegicus was 8.88. The pIC50 against Mu-type opioid receptor [2] was < 5.00. Also, the Kb in experiment [3] is 7.59 nM.
Turning to `Cc1cc(O)cc(C)c1C[C@H](N)C(=O)N1Cc2ccccc2C[C@H]1C(=O)N[C@@H](CCC(=O)O)C(N)=O`, the pKi was 10.22 in experiment [1] and 5.87 in experiment [4]. Further, in the experiment filed under Rattus norvegicus, the Ratio is 22.6. Further, in experiment [5], the pIC50 is 5.60. Besides, the Kb in experiment [3] is < 0.1 nM.
On to `Cc1cc(O)cc(C)c1C[C@H](N)C(=O)N1Cc2ccccc2C[C@H]1C(=O)N[C@H](CCC(N)=O)C(=O)O`, for which the pKi in experiment [1] was 9.35; in experiment [4] it was 6.25. Also, in the experiment listed under Rattus norvegicus, the Ratio stood at 1.25. Also, the pIC50 on Mu-type opioid receptor [2] was < 5.00. For the same compound, the Kb in experiment [3] is 1.23 nM.
Take `Cc1cc(O)cc(C)c1C[C@H](N)C(=O)N1Cc2ccccc2C[C@H]1C(=O)N[C@@H](C)C(=O)O`: the pKi in experiment [1] was 9.54; in experiment [4], 5.24. For the same compound, on Mu-type opioid receptor [2], the pIC50 is < 5.00.
In the case of `Cc1cc(O)cc(C)c1C[C@H](N)C(=O)N1Cc2ccccc2C[C@H]1C(=O)N[C@@H](CC(N)=O)C(=O)O`, the values for the pKi in experiment [1] and in experiment [4] were 8.96 and 7.10, respectively. Further, the Ratio in the experiment listed under Rattus norvegicus is 73. Moreover, at Mu-type opioid receptor [2], the negative logarithm of the IC50 (pIC50) was < 5.00. Moreover, in experiment [3], the Kb is 5.89 nM.
For `CC(=O)NCCCC[C@H](NC(=O)[C@@H]1Cc2ccccc2CN1C(=O)[C@@H](N)Cc1c(C)cc(O)cc1C)C(=O)O`, the figures for the pKi in experiment [1] and in experiment [4] were 10.40 and 5.98, respectively. Besides, the Ratio in the experiment filed under Rattus norvegicus amounted to 22.4. Further, the pIC50 against Mu-type opioid receptor [2] is < 5.00. Further, in experiment [3], the Kb is 0.0851 nM.
With `Cc1cc(O)cc(C)c1C[C@H](N)C(=O)N1Cc2ccccc2C[C@H]1C(=O)NCC(N)=O` (H-[Dmt]-[Tic]-Gly-NH2), the results for the pKi in experiment [1] and in experiment [4] were 9.60 and 6.85, respectively. Moreover, the Ratio in the experiment listed under Rattus norvegicus came to 559. The pIC50 on Mu-type opioid receptor [2] is < 5.00. In addition, in experiment [3], the Kb was 22.4 nM.
For `Cc1cc(O)cc(C)c1C[C@H](N)C(=O)N1Cc2ccccc2C[C@H]1C(=O)NC(CO)C(N)=O` (single isomer, unassigned) the same measures were 9.89, 6.85, 1.12, < 5.00 and 8.51 nM.
For `Cc1cc(O)cc(C)c1C[C@H](N)C(=O)N1Cc2ccccc2C[C@H]1C(=O)NC(CCCN=C(N)N)C(N)=O` (single isomer, unassigned) the same measures were 9.14, 7.82, 21, 5.18 and 126 nM.
For `Cc1cc(O)cc(C)c1C[C@H](N)C(=O)N1Cc2ccccc2C[C@H]1C(=O)NC(Cc1c[nH]cn1)C(=O)O` (single isomer, unassigned) the same measures were 9.92, 6.76, 1.4, < 5.00 and 1.91 nM.
Regarding `Cc1cc(O)cc(C)c1C[C@H](N)C(=O)N1Cc2ccccc2C[C@H]1C(=O)N[C@@H](Cc1c[nH]c2ccccc12)C(=O)O` (H-[Dmt]-[Tic]-Trp-OH), the figures for the pKi in experiment [1] and in experiment [4] were 10.52 and 7.80, respectively. The compound further showed a negative-log IC50 (pIC50) against Mu-type opioid receptor [2] of 5.82. The Kb in experiment [3] is 0.269 nM.
Turning to `Cc1cc(O)cc(C)c1C[C@H](N)C(=O)N1Cc2ccccc2CC1C(=O)N[C@@H](Cc1c[nH]c2ccccc12)C(=O)O` (some centres undefined) (H-[Dmt]-[ξTic]-Trp-OH), the Ratio in the experiment filed under Rattus norvegicus was 462.
Regarding `Cc1cc(O)cc(C)c1C[C@H](N)C(=O)N1Cc2ccccc2C[C@H]1C(=O)NC(CCCCN)C(N)=O` (single isomer, unassigned), the pKi in experiment [1] was 9.15; in experiment [4], 7.77. Moreover, the Ratio in the experiment filed under Rattus norvegicus is 24. Besides, the pIC50 at Mu-type opioid receptor [2] was 5.10. Also, the Kb in experiment [3] was 13.5 nM.
Turning to `Cc1cc(O)cc(C)c1C[C@H](N)C(=O)N1Cc2ccccc2C[C@H]1C(=O)N[C@H](CCC(=O)O)C(N)=O`, the pKi is 10.30 in experiment [1] and 6.04 in experiment [4]. Further, the Ratio in the experiment filed under Rattus norvegicus was 17.4. For the same compound, the Kb in experiment [3] was 2.29 nM; on Mu-type opioid receptor [6], < 7940 nM.
In the case of `Cc1cc(O)cc(C)c1C[C@H](N)C(=O)N1Cc2ccccc2C[C@H]1C(=O)NC(C)C(N)=O` (stereo in doubt), the pKi in experiment [1] was 9.52; in experiment [4], 7.32. The Ratio in the experiment listed under Rattus norvegicus is 158. Moreover, the pIC50 against Mu-type opioid receptor [2] was < 5.00. The Kb in experiment [3] was 25.1 nM.
For `Cc1cc(O)cc(C)c1C[C@H](N)C(=O)N1Cc2ccccc2C[C@H]1C(=O)NC(CO)C(=O)O` (single isomer, unassigned) the same measures were 9.57, 5.55, 10.5, < 5.00 and 1.32 nM.
For `Cc1cc(O)cc(C)c1C[C@H](N)C(=O)N1Cc2ccccc2C[C@H]1C(=O)N[C@H](CC(=O)O)C(N)=O` the same measures were 9.36, 6.44, 834, < 5.00 and 7.24 nM.
For `Cc1cc(O)cc(C)c1C[C@H](N)C(=O)N1Cc2ccccc2C[C@H]1C(=O)N[C@@H](CCC(N)=O)C(=O)O` the same measures were 9.49, 6.33, 1.43, < 5.00 and 1.05 nM.
